From PubChem BioAssay
Inconclusive results are not listed.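 The calls were made as follows, unless noted: active = viability increase at or above a cutoff of the median across tested compounds plus 3 SD (cut at about 8.5% in these data, passing the limit was not always enough); inconclusive = some gains above the cutoff, reason not given; inactive = the rest.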

Assays:
[1] = S. cerevisiae growth inhibition in permissive medium (OD615), pilot counter-assay for S. cerevisiae lifespan shortening project, permissive growth control (AID 705;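 active = growth inhibition above 25% in both replicates, a cutoff set 3 SD above the mean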); settings: OD615, 24 h, at 10 µM, hits give high values
How it was run: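 Test system: Saccharomyces cerevisiae strain carrying genetically modified DeaD replicative-lifespan system; buffer or medium: SC raffinose/galactose permissive medium; dosing: one dose 10 µM, DMSO 0.25% final; times: 24 h exposure, 30 °C; measured by: OD at 615 nm; read-out basis: growth inhibition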

[2] = S. cerevisiae growth inhibition in restrictive medium, OD615, pilot screen, restrictive growth control, yeast lifespan reduction project (AID 706;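 active = growth inhibition above a set limit, 3 SD over mean compound inhibition, in both replicates, cut at about 43% in these data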;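 also: modified DeaD lifespan yeast strain shifted to restrictive glucose medium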); settings: OD615, 48 h, at 10 µM, hits give high values
How it was run: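 material = engineered S. cerevisiae DeaD strain | buffer or medium = glucose-based CSMM-D restrictive medium | dosing = one concentration, 10 µM final, 0.25% DMSO | schedule = 4 h pre-growth plus 48 h compound exposure, 30 °C | detection = OD615 absorbance reading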

[3] = doxorubicin toxicity protection in MRP-1 cells – H69AR cells, CellTiter-Glo, duplicate, MRP-1 activator project, pilot screen (AID 807); settings: H69AR viability with doxorubicin, CellTiter-Glo luminescence; at 10 µM; hits give high values;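 also: compound pretreatment 18-22 h then 72 h combined with doxorubicin; 0% = doxorubicin alone and 100% = vehicle without doxorubicin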
[4] = viability of HCT116 without oncogenic beta-catenin – human colon tumor cells, pilot screen (AID 823;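 active = cell viability at or below a set limit in both duplicate runs, the limit being the all-compound median minus 4 SD, cut at about 23% in these data, passing the limit was not always enough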;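 also: 0% = wells killed by 20 µM Hyamine and 100% = untreated DMSO cell wells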); settings: HCT116 beta-catenin knockout viability, CellTiter-Glo, 60 h; at 10 µM; hits give low values
[5] = viability of PTEN-null HCT116 cells – cell-based, HCT116 clonal line, CellTiter-Glo, pilot screen (AID 824;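 active = viability at or below 27.92% in each of two runs, the all-compound median minus 4 SD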;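 also: 0% = 20 µM Hyamine control and 100% = vehicle cell control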); settings: HCT116 PTEN-deleted viability, 60 h, at 10 µM, hits give low values
[6] = RAM pathway blockade in budding yeast – dse1pr::URA3 reporter, 5-FOA selection, pilot screen (AID 869;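 active = inhibition over a set limit, the all-compound mean plus 3 SD, in both replicate runs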;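 also: 0% = DMSO wells with no growth and 100% = 10 µM 1-NA-PP1 with full growth; RAM network block rescues cells from 5-FOA so hits raise OD615 growth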); settings: S. cerevisiae dse1pr::URA3 5-FOA growth, OD615, 2 d; at 10 µM; hits give high values; strain carries analog-sensitive mutant Cbk1 kinase
[7] = RAM signaling pathway blockade in yeast – S. cerevisiae, Pdr1DBD-CYC8 efflux-inhibited sensitized strain, primary screen (AID 1298;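 active = RAM network inhibition above 8.4% in each of two replicates, 3 SD over the compound average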;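 also: 0% = DMSO untreated cells without growth and 100% = 10 µM 1-NA-PP1 full growth; higher means more yeast growth rescued from 5-FOA killing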); settings: S. cerevisiae cbk1-as DSE1-URA3 strain, 5-FOA growth OD615, 2 d; at 50 µM; hits give high values

Cc1cc(=O)[nH]c(SCc2cc(=O)n3nc(C)sc3n2)n1
inactive: growth inhibition [1] 4.53% | growth inhibition [2] -7.55% | viability increase [3] -1% | viability [4] 104% | viability [5] 96.5% | inhibition [6] 1.32% | RAM network inhibition [7] 5.96%

NC(=O)c1cc(N2C(=O)C3CC=CCC3C2=O)ccc1N1CCCCC1 (centres undefined)
inactive: growth inhibition [1] -21.2% | growth inhibition [2] -3.95% | viability increase [3] 0.16% | viability [4] 93.1% | viability [5] 92.4% | inhibition [6] 1.98% | RAM network inhibition [7] 4.2%

Cc1onc(-c2ccccc2Cl)c1C(=O)NC1CCS(=O)(=O)C1 (centres undefined)
inactive: growth inhibition [1] -10% | growth inhibition [2] 1.32% | viability increase [3] 1.32% | viability [4] 103% | viability [5] 106% | inhibition [6] 2.96% | RAM network inhibition [7] 3.02%

CC(C)C(=O)Nc1nnc(-c2ccccc2)o1
inactive: growth inhibition [1] -5.24% | growth inhibition [2] -0.51% | viability increase [3] -2.2% | viability [4] 102% | viability [5] 101% | inhibition [6] 0.64% | RAM network inhibition [7] -0.68%

O=S(=O)(NCCc1cn2ccccc2n1)c1ccc2c(c1)OCCO2
inactive: growth inhibition [1] -2.27% | growth inhibition [2] -2.71% | viability increase [3] -2.56% | viability [4] 105% | viability [5] 97% | inhibition [6] 1.62% | RAM network inhibition [7] 2.25%

Cn1cccc1Cc1nnc(SCC(=O)Nc2ccc3c(c2)OCO3)n1-c1ccc(F)cc1
inactive: growth inhibition [1] 8.39% | growth inhibition [2] 14.1% | viability increase [3] -1.95% | viability [4] 90.4% | viability [5] 91.3% | inhibition [6] 1.56% | RAM network inhibition [7] 8.29%

O=C(COC(=O)c1ccccc1Oc1ccccc1)NCc1ccco1
inactive: growth inhibition [1] -7.67% | growth inhibition [2] -3.48% | viability increase [3] -6.02% | viability [4] 61.6% | viability [5] 67.1% | inhibition [6] 2.41% | RAM network inhibition [7] 2.24%

Nc1nonc1-n1nncc1-c1ccccc1
inactive: growth inhibition [1] -8.35% | growth inhibition [2] -13.6% | viability increase [3] -1.04% | viability [4] 92.4% | viability [5] 96.7% | inhibition [6] 1.67% | RAM network inhibition [7] 1.25%

CCN(CC)C(=O)C1CCCN(C/C=C/c2ccccc2)C1 (centres undefined)
inactive: growth inhibition [1] -5% | growth inhibition [2] -9.31% | viability increase [3] -0.55% | viability [4] 84.9% | viability [5] 90.9% | inhibition [6] 0.74% | RAM network inhibition [7] -1.53%

CC(C)Cc1ccc(C#N)c(SCC(N)=O)n1
inactive: growth inhibition [1] -8.16% | growth inhibition [2] -9.82% | viability increase [3] -2.54% | viability [4] 97.2% | viability [5] 92.1% | inhibition [6] 2.18% | RAM network inhibition [7] 3.19%

O=C(CN1CC(c2ccccc2)CC1=O)Nc1ccc2c(c1)OCO2 (centres undefined)
inactive: growth inhibition [1] -7.38% | growth inhibition [2] 0.29% | viability increase [3] -1.16% | viability [4] 98% | viability [5] 101% | inhibition [6] 0.205% | RAM network inhibition [7] 1.31%

CCN(CC)S(=O)(=O)c1ccc(C(=O)Nc2ccc(OCC(=O)N3CCOCC3)cc2)cc1
inactive: growth inhibition [1] -6% | growth inhibition [2] -11% | viability increase [3] 0.35% | viability [4] 86.6% | viability [5] 95.4% | inhibition [6] 0.185% | RAM network inhibition [7] 4.45%

Cc1cc(N2CCN(C(=O)c3ccco3)CC2)n2nc(C)nc2n1
inactive: growth inhibition [1] -6.63% | growth inhibition [2] 5.6% | viability increase [3] -3.61% | viability [4] 95.5% | viability [5] 98.2% | inhibition [6] 0.95% | RAM network inhibition [7] -0.63%

Cc1ccc(N(CC(N)=O)C2SC(=O)N(C)C2=O)cc1 (centres undefined)
inactive: growth inhibition [1] -11.9% | growth inhibition [2] -7.83% | viability increase [3] -2.96% | viability [4] 97.8% | viability [5] 102% | inhibition [6] 1.09% | RAM network inhibition [7] 3.14%

CCn1nnnc1-c1ccc(OC)c(S(=O)(=O)NCCc2ccccc2)c1
inactive: growth inhibition [1] 2.78% | growth inhibition [2] 2.87% | viability increase [3] 0.85% | viability [4] 93.5% | viability [5] 97.3% | inhibition [6] 0.03% | RAM network inhibition [7] 1.98%

CC(=O)OC(/C(O)=C(\C#N)c1nc2ccccc2[nH]1)c1ccccc1 (centres undefined)
inactive: growth inhibition [1] 0.55% | growth inhibition [2] 3.63% | viability increase [3] -0.98% | viability [4] 59.6% | viability [5] 54.3% | inhibition [6] 1.63% | RAM network inhibition [7] 3.42%

CCOC(=O)CC1=C(C#N)C(c2cccnc2)C(C(=O)OCC)=C(N)O1 (centres undefined)
inactive: growth inhibition [1] -0.965% | growth inhibition [2] -12.4% | viability increase [3] -3.12% | viability [4] 104% | viability [5] 99.6% | inhibition [6] 1.98% | RAM network inhibition [7] 8.18%

CCSc1nnc(NC(=O)CC)s1
inactive: growth inhibition [1] -14.2% | growth inhibition [2] -13.4% | viability increase [3] 1.42% | viability [4] 106% | viability [5] 99% | inhibition [6] 1.21% | RAM network inhibition [7] -0.32%

Cn1cccc1Cc1nnc(SCC(=O)NCCc2ccccc2)n1-c1ccc(F)cc1
inactive: growth inhibition [1] -6.41% | growth inhibition [2] 5.7% | viability increase [3] -2.38% | viability [4] 93.7% | viability [5] 93.3% | inhibition [6] 2.35% | RAM network inhibition [7] 5.42%

Cc1c(C(=O)N2CCCC2)oc2c1-c1[nH]ncc1CC2
inactive: growth inhibition [1] -15.2% | growth inhibition [2] -14.4% | viability increase [3] -1.8% | viability [4] 105% | viability [5] 94.2% | inhibition [6] 0.715% | RAM network inhibition [7] 2.08%

Cc1sc(NC(=O)c2cccs2)c(C(N)=O)c1C
inactive: growth inhibition [1] -6.89% | growth inhibition [2] 22.8% | viability increase [3] -6.53% | viability [4] 80.8% | viability [5] 88.4% | inhibition [6] 0.26% | RAM network inhibition [7] -1.19%

COC(=O)c1ccc2[nH]c(C)cc(=O)c2c1
inactive: growth inhibition [1] -15.1% | growth inhibition [2] -24.1% | viability increase [3] -0.51% | viability [4] 99.8% | viability [5] 90.9% | inhibition [6] 1.61% | RAM network inhibition [7] 4.64%

Cc1ccc(N2C(=O)CC(N3CCN(C4CCc5ccccc5C4)CC3)C2=O)cc1 (centres undefined)
inactive: growth inhibition [1] -2.06% | growth inhibition [2] 1.44% | viability increase [3] -2.69% | viability [4] 102% | viability [5] 98.2% | inhibition [6] 0.215% | RAM network inhibition [7] 6.5%

Cc1cc(NC(=O)CSc2nc3c(c(=O)n2-c2ccccc2)SC(C)C3)no1 (centres undefined)
inactive: growth inhibition [1] -3.02% | growth inhibition [2] -11.7% | viability increase [3] -2.58% | viability [4] 93% | viability [5] 91.2% | inhibition [6] 4.66% | RAM network inhibition [7] 1.22%

CCOc1ccc(NC(=O)N(C2CCCCC2)C2CCN(C(C)=O)CC2)cc1
inactive: growth inhibition [1] -8.37% | growth inhibition [2] 6.87% | viability increase [3] -0.8% | viability [4] 102% | viability [5] 100% | inhibition [6] 0.795% | RAM network inhibition [7] 3.05%

CCN(c1ccccc1)c1cc(C)nc2ncnn12
inactive: growth inhibition [1] -18% | growth inhibition [2] -1.56% | viability increase [3] -3.24% | viability [4] 96.7% | viability [5] 94.9% | inhibition [6] 1.6% | RAM network inhibition [7] 4.57%

Cc1cccc(C(=O)N2CCN(Cc3ccc4c(c3)OCO4)CC2)c1
inactive: growth inhibition [1] -10.7% | growth inhibition [2] -4.2% | viability increase [3] -1.3% | viability [4] 111% | viability [5] 95.7% | inhibition [6] -0.065% | RAM network inhibition [7] 4.6%

CC(C)NC(=O)C1CCCN(c2nnc(-n3cccc3)s2)C1 (centres undefined)
inactive: growth inhibition [1] -0.35% | growth inhibition [2] 14.8% | viability increase [3] -3.11% | viability [4] 108% | viability [5] 97.6% | inhibition [6] -0.455% | RAM network inhibition [7] 0.02%

CC1CCC(NC(=O)Cn2cc3c(n2)CCCC3)CC1 (centres undefined)
inactive: growth inhibition [1] -4.87% | growth inhibition [2] -6.18% | viability increase [3] 1.57% | viability [4] 110% | viability [5] 103% | inhibition [6] -0.485% | RAM network inhibition [7] 0.23%

CCOC(=O)C1CCCN(C(=O)c2ccco2)C1 (centres undefined)
inactive: growth inhibition [1] -11.6% | growth inhibition [2] -12.6% | viability increase [3] -3.01% | viability [4] 93.7% | viability [5] 102% | inhibition [6] 2.3% | RAM network inhibition [7] 0.62%

CCOc1ccc(OCC)c(NC(=O)CN2CCC(NC(=O)c3cccc(F)c3)CC2)c1
inactive: growth inhibition [1] -3.75% | growth inhibition [2] -12.3% | viability increase [3] -4.87% | viability [4] 77.5% | viability [5] 78.7% | inhibition [6] 2.31% | RAM network inhibition [7] 5.19%

CCC(Sc1nccn1C)C(=O)Nc1nnc(C)s1 (centres undefined)
inactive: growth inhibition [1] -21.2% | growth inhibition [2] 2.97% | viability increase [3] 5% | viability [4] 101% | viability [5] 94.2% | inhibition [6] 1.58% | RAM network inhibition [7] 1.93%

CCCc1cc(=O)oc2cc(OCC(=O)N(C)C)c(Cl)cc12
inactive: growth inhibition [1] -3.68% | growth inhibition [2] 6.56% | viability increase [3] -0.5% | viability [4] 99.6% | viability [5] 93.9% | inhibition [6] 1.73% | RAM network inhibition [7] -1.29%

CC(=O)n1c2ccccc2c2c1c1ccccc1n2C
inactive: growth inhibition [1] 10.6% | growth inhibition [2] 3.17% | viability increase [3] -4.83% | viability [4] 96% | viability [5] 82.6% | inhibition [6] 2.49% | RAM network inhibition [7] 2%

Cc1ccc(SCC(=O)NCC(C)C)cc1
inactive: growth inhibition [1] -0.86% | growth inhibition [2] 6.93% | viability increase [3] 0.66% | viability [4] 97.1% | viability [5] 102% | inhibition [6] 0.42% | RAM network inhibition [7] 0.68%

CCn1c(C(C)NC(C)=O)nc2ccccc21 (centres undefined)
inactive: growth inhibition [1] -13.6% | growth inhibition [2] -5.8% | viability increase [3] 0.8% | viability [4] 112% | viability [5] 106% | inhibition [6] 2.2% | RAM network inhibition [7] 3.48%

COc1cc(NC(=O)c2cc3c(=O)n(C)c4ccccc4c3n2C)cc(OC)c1OC
inactive: growth inhibition [1] 1.8% | growth inhibition [2] 7.94% | viability increase [3] -3.3% | viability [4] 106% | viability [5] 95.7% | inhibition [6] 3.3% | RAM network inhibition [7] 5.77%
